The results in this text go back to ChEMBL document CHEMBL1629555, “Antimalarial activity of phenylthiazolyl-bearing hydroxamate-based histone deacetylase inhibitors” (Antimicrob Agents Chemother, 2008).

In data set [1] the test system is Plasmodium falciparum. The data set can be described thus: Antimicrobial activity against Plasmodium falciparum W2 at […] in presence of azithromycin. In kind it is functional. A digest of the protocol:
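In vitro fixed-ratio isobologram using a SYBR green I fluorescence assay. […] IC50s were standardized and FIC50 and ΣFIC50 calculated by the Berenbaum method. Reported as the average ΣFIC across dilutions or the average maximum ΣFIC, from at least 2 experiments.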

Data set [2] has as its target T1, Histone deacetylase (Plasmodium falciparum 3D7) (UniProt Q7K6A1).
T1 sequence (whole entry): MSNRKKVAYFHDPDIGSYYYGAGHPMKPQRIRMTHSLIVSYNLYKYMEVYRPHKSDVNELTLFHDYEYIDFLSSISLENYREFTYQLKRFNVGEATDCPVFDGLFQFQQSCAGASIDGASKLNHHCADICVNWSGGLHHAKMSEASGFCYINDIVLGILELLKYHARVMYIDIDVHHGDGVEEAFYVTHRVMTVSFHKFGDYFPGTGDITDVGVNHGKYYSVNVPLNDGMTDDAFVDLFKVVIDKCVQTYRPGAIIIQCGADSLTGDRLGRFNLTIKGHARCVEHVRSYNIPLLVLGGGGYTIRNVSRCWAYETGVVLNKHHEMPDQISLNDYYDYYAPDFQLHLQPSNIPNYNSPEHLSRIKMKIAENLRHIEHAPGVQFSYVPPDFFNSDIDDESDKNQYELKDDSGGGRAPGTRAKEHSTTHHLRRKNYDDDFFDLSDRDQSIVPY
The data set can be described thus: Inhibition of Plasmodium falciparum 3D7 histone deacetylase infected in human erythrocytes assessed as alteration of histone H3 acetylation after 3.5 hrs by SDS-PAGE. In kind it is cell-based. The method in brief: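 About 3 × 10^9 erythrocytes infected with late-trophozoite P. falciparum 3D7 were exposed to compound or to DMSO vehicle for 3.5 h at 37°C, and an untreated sample was taken at the start. Histones were extracted, about 6 × 10^8 parasites were loaded per lane on SDS–15% PAGE, and loading was checked by silver stain. Western blots were probed with anti-tetraacetyl-H4 and anti-diacetyl-H3 antisera and detected by ECL.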

Data set [3] can be described thus: Half life in ICR mouse at 50 mg/kg/day, po by LC/MS analysis. On the set-up: route oral. In kind it is ADME, organism-based. Particulars: in vivo. A digest of the protocol:
(§1)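 Male ICR mice, 8 weeks old, got one 50 mg/kg dose either orally or subcutaneously, with three groups of six mice per route. One mouse per group was killed at 15, 30 and 60 min and at 3, 6 and 24 h. Plasma was deproteinized with 2 volumes of acetonitrile and analysed by LC-MS/MS on a C18 column against 0–500 ng/ml standards, with parent and acid metabolite measured in the same sample. Each six-mouse group was treated as one "animal" and fitted to a two-compartment model. AUC was taken by the linear trapezoidal rule extrapolated to infinity, and Cmax and Tmax were read per "animal".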

In data set [4] the test system is Plasmodium falciparum. Nature of the data set: Antimicrobial activity against Plasmodium falciparum D6 infected in Aotus lemurinus lemurinus monkey at […] in presence of 4 mg/kg chloroquine. In kind it is functional.
For data set [5], the system named is Plasmodium berghei. Nature of the data set: Antimalarial activity against Plasmodium berghei infected in mouse assessed as effect on cure rate at split dose of 160 mg/kg/day, po for 3 days. In kind it is functional, organism-based. A digest of the protocol:
(§2)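 Mice were infected ip with 10^6 P. berghei-parasitized erythrocytes. The compound was given in hydroxyethylcellulose-Tween 20 vehicle, 5 mice per group, starting on day 3 post-infection. Regimens were once-daily or split daily oral doses over 3 days, subcutaneous dosing, or dosing over 7 days. Read-outs were posttreatment parasitemia on day 6 as a fraction of controls and the number of mice cured.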

Data set [6] concerns Mus musculus. The data set can be described thus: Toxicity in Plasmodium berghei-infected mouse assessed as mortality at split dose of 160 mg/kg/day, po for 3 days. Details: route oral. Particulars: in vivo, 72 h. In kind it is organism-based.
The test system of data set [7] is Plasmodium berghei. The data set can be described thus: Antimalarial activity against Plasmodium berghei infected in mouse assessed as effect on cure rate at 0.32 mg/kg/day for 3 days. In kind it is functional, organism-based.
In data set [8] the test system is Plasmodium berghei. The data set can be described thus: Antimalarial activity against Plasmodium berghei infected in mouse assessed as parasitemia level at split dose of 160 mg/kg/day, po for 3 days measured on day 6 relative to control. Type of data set: functional. A digest of the protocol:
(§3)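 Blood-stage P. berghei model: mice inoculated ip with 10^6 parasitized erythrocytes. Oral treatment for 3 days, with the daily dose split, in hydroxyethylcellulose-Tween 20 vehicle. Day-6 parasitemia expressed as a fraction of control parasitemia.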

Data set [9] relates to Plasmodium falciparum. The data set can be described thus: Antimalarial activity against chloroquine-resistant Plasmodium falciparum FVO infected in Aotus lemurinus leminurus monkey assessed as reduction in parasitemia at 32 mg/kg/day, po for 3 days. Type of data set: functional, organism-based.
For data set [10], the system named is Plasmodium berghei. Nature of the data set: Antimalarial activity against Plasmodium berghei infected in mouse assessed as parasitemia level at split dose of 80 mg/kg/day, po for 3 days measured on day 6 relative to control. Type of data set: functional. The method in brief:
as §3

Data set [11] relates to Plasmodium berghei. Nature of the data set: Antimalarial activity against Plasmodium berghei infected in mouse assessed as parasitemia level at 0.32 mg/kg/day for 3 days measured on day 6 (reference value: 37%). Type of data set: functional.
Data set [12] relates to Plasmodium berghei. Nature of the data set: Antimalarial activity against Plasmodium berghei infected in mouse assessed as parasitemia level at 160 mg/kg/day for 3 days measured on day 3 in presence of 2 […] chloroquine (reference value: 0.46%). In kind it is functional. A digest of the protocol:
(§4)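 Mice were infected ip with 10^6 P. berghei-parasitized erythrocytes. The compound was given orally once daily on days 3, 4 and 5 post-infection in hydroxyethylcellulose-Tween 20 vehicle, alone or together with chloroquine, with 5 mice per dose group. Parasitemia (%) was read on days 3 and 6, and cures were counted as animals cured out of 5.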

Data set [13] deals with Plasmodium berghei. Nature of the data set: Antimalarial activity against Plasmodium berghei infected in mouse assessed as parasitemia level at single dose of 40 mg/kg/day, po for 3 days measured on day 6 relative to control. In kind it is functional. The method in brief: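 Mice infected intraperitoneally with 10^6 P. berghei-parasitized erythrocytes. Drug given orally once daily on days 3, 4 and 5 post-infection in hydroxyethylcellulose-Tween 20 vehicle, 5 mice per dose group. Parasitemia measured on day 6 and expressed as a fraction of untreated control parasitemia.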

The test system of data set [14] is Plasmodium berghei. Nature of the data set: Antimalarial activity against Plasmodium berghei infected in mouse assessed as effect on cure rate at 160 mg/kg/day for 3 days measured on day 6 in presence of 2 mg/kg/day chloroquine. Type of data set: functional, organism-based. The method in brief: as §4
The test system of data set [15] is Plasmodium berghei. The data set can be described thus: Antimalarial activity against Plasmodium berghei infected in mouse assessed as parasitemia level at 0.32 mg/kg/day for 3 days measured on day 3 in presence of 4 mg/kg/day chloroquine (reference value: 0.46%). Type of data set: functional.
Data set [16] can be described thus: Tmax in ICR mouse at 50 mg/kg/day, sc by LC/MS analysis. Type of data set: ADME, organism-based. On the set-up: route subcutaneous. Particulars: in vivo. The method in brief: as §1
Data set [17] concerns Plasmodium berghei. Nature of the data set: Antimalarial activity against Plasmodium berghei infected in mouse assessed as effect on cure rate at split dose of 320 mg/kg/day, po for 3 days. Type of data set: functional, organism-based. The method in brief:
as §2

Data set [18] concerns Plasmodium berghei. Nature of the data set: Antimalarial activity against Plasmodium berghei infected in mouse assessed as parasitemia level at split dose of 640 mg/kg/day, po for 3 days measured on day 6 relative to control. Type of data set: functional. A digest of the protocol:
as §3

In data set [19] the test system is Plasmodium falciparum. The data set can be described thus: Antimicrobial activity against Plasmodium falciparum W2 at […] in presence of 4 mg/kg chloroquine. In kind it is functional.
Data set [20] has as its system Plasmodium berghei. The data set can be described thus: Antimalarial activity against Plasmodium berghei infected in mouse assessed as effect on cure rate at single dose of 40 mg/kg/day, po for 3 days. In kind it is functional, organism-based. A digest of the protocol: as §2
Data set [21] relates to Mus musculus. Nature of the data set: Toxicity in Plasmodium berghei-infected mouse assessed as mortality at split dose of 130 mg/kg/day, po for 7 days. In kind it is organism-based. The following applies: in vivo, 168 h. On the set-up: route oral.
Data set [22] is described as follows: AUC in ICR mouse at 50 mg/kg/day, sc by LC/MS analysis. Type of data set: ADME, organism-based. Details: route subcutaneous. The following applies: plasma. The method in brief:
as §1

For data set [23], the system named is Mus musculus. The data set can be described thus: Toxicity in Plasmodium berghei-infected mouse assessed as mortality at split dose of 640 mg/kg/day, po for 3 days. Details: route oral. Particulars: in vivo, 72 h. In kind it is organism-based.

Calls of active or inactive are those of the source. The calls are words filed in the database; no cut-off is given here.

For orientation: half-life means the time in which the quantity being followed falls by half. By Tmax is commonly meant the time from dosing to the highest level. By AUC is commonly meant the area under the concentration-time curve, a measure of exposure. On to `Nc1cccc(-c2csc(NC(=O)CCCCCCC(=O)NO)n2)c1`, for which the “fractional inhibitory concentration index (FICI)” value in data set [1] was 1.5; in data set [4], 2.2; in [19] it was 1.9. The inhibition entry in [2] is “Dose-dependent effect”. In [3], this compound gave a half-life of 3.5 h. For the same compound, the outcome in [5], in [7], in [14], in [17] and in data set [20] was inactive. Further, the Activity result in [6] is recorded as “Non-toxic”; in data set [11], 45%; in [12] it was 0.5%; in data set [15], 0.72%; in data set [21], “Non-toxic”; in [23], “Non-toxic”. Also, the “fold change (FC)” value in data set [8] worked out at 0.03; in data set [10], 0.05; in data set [13] it was 0.12; in data set [18] it was 0.001. Also, the inhibition entry in data set [9] is “Active”. In addition, the time of peak concentration (Tmax) in data set [16] amounted to 1.3 h. This compound also gave an AUC in data set [22] of 3600 ng·h/mL.
